Data taken from ChEMBL document CHEMBL1123282, “Antiinflammatory activity of substituted 6-hydroxypyrimido[2,1-f]purine-2,4,8(1H,3H,9H)-triones. Atypical nonsteroidal antiinflammatory agents” (J Med Chem, 1986).
Where “and” joins values, the source holds several entries; their conditions need not be identical. Equal values may be shown once.

Legend:
[1] = organism: Rattus norvegicus; test: Antiinflammatory activity by immune response to collagen II antigen in rats antibody titer was determined by passive hemagglutinination; assay type: functional
How it was run: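 In rats with bovine type II collagen/incomplete Freund's adjuvant arthritis, the antibody response to collagen II was titred by passive hemagglutination. The delayed-type hypersensitivity component, ear thickness 24 h after intrapinna antigen, was read at day 21.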

[2] = organism: Rattus norvegicus; test: Delayed Type hypersensitivity (DTH) is measured by increase in ear thickness 24 hours after antigen injection into pinna; assay type: functional
[3] = test system: Rattus norvegicus; test: Compound was tested in vivo for antiinflammatory activity against rats by RPAR(reverse passive Arthus reaction) synovitis method; assay type: functional
How it was run: (§1)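 Lewis rats, oral drug or placebo 1 h before iv BSA (2.28 mg in saline), then intraarticular rabbit anti-BSA (0.54 mg) into one knee and saline into the other, under light anesthesia. Second oral dose at 3 h; the total of both doses is the calculated dose. About 17 h after induction, subpatellar tissue with synovium is excised and weighed. Response is antibody-minus-saline knee weight, tested by analysis of variance.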

[4] = test system: Rattus norvegicus; test: Antiinflammatory activity against collagen II arthritis in rats, activity % inhibition in noninjected paw edema; assay type: functional
How it was run: (§2)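 Rats immunised with bovine articular-cartilage type II collagen (dissolved in 0.01 M AcOH for 24 h at 4 °C, dialysed against saline) mixed in equal volume with incomplete Freund's adjuvant. Paws were examined weekly for 7 weeks. An animal counted as arthritic at Δ paw volume ≥8.0 (injected paw) or ≥4.0 (noninjected paw). Bone lesions were scored on lateral-projection foot radiographs. 16 rats/group.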

[5] = test system: Rattus norvegicus; test: Antiinflammatory activity against collagen II arthritis in rats, activity% inhibition in injected paw edema; assay type: functional; how it was run: as §2
[6] = test system: Rattus norvegicus; test: Compound was tested in vivo for antiinflammatory activity against chronic adjuvant arthritic rat by therapeutic inhibition 2 degree paw after peroral administration of 5 mg/kg of dose; details: po, read-out: Inhibition
[7] = test system: Rattus norvegicus; test: Compound was tested in vivo for antiinflammatory activity against chronic adjuvant arthritic rat by therapeutic inhibition 1 degree paw after peroral administration of 5 mg/kg of dose; details: po, read-out: Inhibition
[8] = test system: Rattus norvegicus; test: Compound was tested in vivo for antiinflammatory activity against chronic adjuvant arthritic rat by prophylactic inhibition 2 degree paw after peroral administration of 2 mg/kg of dose; details: po, read-out: Inhibition
[9] = test system: Rattus norvegicus; test: Compound was tested in vivo for antiinflammatory activity against chronic adjuvant arthritic rat by prophylactic inhibition 1 degree paw after peroral administration of 2 mg/kg of dose; details: po, read-out: Inhibition
[10] = organism: Rattus norvegicus; test: Antiinflammatory activity on the development of collagen II arthritis in rats, measured based on animals positive for arthritis by the presence of bone lesions; assay type: functional; how it was run: as §2
[11] = test system: Rattus norvegicus; test: Antiinflammatory activity on the development of collagen II arthritis in rats, measured based on animals positive for arthritis by the presence of paw edema; assay type: functional; how it was run: as §2
[12] = organism: Rattus norvegicus; test: compound was tested for antiinflammatory activity by immune response to collagen II antigen in rats, antibody titer was determined by passive hemagglutinination; assay type: functional, organism-based
How it was run: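 Rats immunized with bovine type II collagen in incomplete Freund's adjuvant, with drug given alongside. Antibody titer to collagen II measured by passive hemagglutination; p ≤ 0.05 by Student's t-test.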

[13] = organism: Rattus norvegicus; test: compound was tested for antiinflammatory activity against collagen II arthritis in rats,; assay type: functional
How it was run: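 Arthritis induced in rats by injection of bovine articular cartilage type II collagen (dissolved in 0.01 M AcOH, dialysed against saline) mixed 1:1 with incomplete Freund's adjuvant. Paw inflammation checked weekly for 7 weeks. Inhibition = [Δpaw vol(collagen) − Δpaw vol(collagen + drug)]/[Δpaw vol(collagen) − Δpaw vol(ICFA control)] × 100. Bone damage scored by lateral-projection radiography; p ≤ 0.05 by Student's t-test.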

[14] = test system: Rattus norvegicus; test: Compound was tested in vivo for antiinflammatory activity against chronic adjuvant arthritic rat by therapeutic inhibition 2 degree paw after peroral administration of 3 mg/kg of dose; details: po, read-out: Inhibition
[15] = test system: Rattus norvegicus; test: Compound was tested in vivo for antiinflammatory activity against chronic adjuvant arthritic rat by therapeutic inhibition 2 degree paw after peroral administration of 0.3 mg/kg of dose; details: po, read-out: Inhibition
[16] = test system: Rattus norvegicus; test: Compound was tested in vivo for antiinflammatory activity against chronic adjuvant arthritic rat by therapeutic inhibition 2 degree paw after peroral administration of 1 mg/kg of dose; assay type: functional; details: route oral
[17] = test system: Rattus norvegicus; test: Compound was tested in vivo for antiinflammatory activity against chronic adjuvant arthritic rat by prophylactic inhibition 2 degree paw after peroral administration of 1 mg/kg of dose; details: po, read-out: Inhibition
[18] = test system: Rattus norvegicus; test: compound was tested in vivo for antiinflammatory activity against rats by RPAR(reverse passive Arthus reaction) synovitis method
[19] = organism: Rattus norvegicus; test: animal or person; details: po, read-out: Inhibition
[20] = test system: Rattus norvegicus; test: Tested in vivo for antiinflammatory activity against chronic adjuvant arthritic rat by prophylactic inhibition 2 degree paw after peroral administration of 9 mg/kg of dose; assay type: functional; details: route oral
How it was run: (§3)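 Prophylactic regimen, rats. Adjuvant is heat-killed Mycobacterium tuberculosis ground to a fine powder in paraffin oil (6 mg/mL); 0.1 mL is injected into the left hind paw. Oral drug is given 1 h before adjuvant challenge, then for 21 consecutive days; controls receive methyl cellulose. Left (1°) and right (2°) hind paw volumes are measured by plethysmograph.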

[21] = test system: Rattus norvegicus; test: Tested in vivo for antiinflammatory activity against chronic adjuvant arthritic rat by prophylactic inhibition 1 degree paw after peroral administration of 9 mg/kg of dose; assay type: functional; details: route oral; how it was run: as §3
[22] = test system: Rattus norvegicus; test: In vivo antiinflammatory activity against rats by RPAR(reverse passive Arthus reaction) synovitis method; assay type: functional; design: concentration or dose not given beside the values; how it was run: as §1
[23] = test system: Rattus norvegicus; test: Compound was tested in vivo against chronic adjuvant arthritic rat by prophylactic inhibition 2 degree paw. Relative potency with respect to (8-Benzyl-5-hydroxy-1,3-dimethyl-6-propyl-1H,8H-1,3,4b,8,9-pentaaza-fluorene-2,4,7-trione); assay type: functional
[24] = test system: Rattus norvegicus; test: Compound was tested in vivo for antiinflammatory activity against chronic adjuvant arthritic rat by prophylactic inhibition 1 degree paw after peroral administration of 36 mg/kg of dose; details: po
[25] = test system: Rattus norvegicus; test: Compound was tested in vivo for antiinflammatory activity against chronic adjuvant arthritic rat by prophylactic inhibition 2 degree paw after peroral administration of 18 mg/kg of dose; details: po
[26] = test system: Rattus norvegicus; test: Compound was tested in vivo for antiinflammatory activity against chronic adjuvant arthritic rat by prophylactic inhibition 2 degree paw after peroral administration of 36 mg/kg of dose; details: po
[27] = test system: Rattus norvegicus; test: Compound was tested in vivo for antiinflammatory activity against rats by RPAR(reverse passive Arthus reaction) synovitis method ata dose of 50 mg/kg, po; assay type: functional; how it was run: as §1
[28] = test system: Rattus norvegicus; test: Compound was tested for intestinal ulcerogenic effect in rats at a dose of 10 mg/kg; assay type: functional
How it was run: (§4)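 Normal fed rats were gavaged once daily for three consecutive days at 10–300 mg/kg and killed 24 h after the last dose. Intestines were examined for ulcers, recording incidence per group of 8 and a lesion score (±SE).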

[29] = organism: Rattus norvegicus; test: Compound was tested for intestinal Ulcerogenic effect in rats, activity expressed as lesion score; assay type: functional; how it was run: as §4
[30] = organism: Rattus norvegicus; test: Compound was tested for intestinal Ulcerogenic effect in rats, activity expressed as ulcer incidence; assay type: functional; how it was run: as §4
[31] = organism: Rattus norvegicus; test: Compound was tested for gastric Ulcerogenic effect in rats, activity expressed as lesion length

Q: With `CN1C(C(=O)Nc2ccccn2)=C(O)c2ccccc2S1(=O)=O` [PIROXICAM] as the compound, how does the Antibody titer [1] read?
A: 12.2

Q: And the DTH [2]?
A: 0.0526 mm

Q: What about the ED50 [3] of the same compound?
A: 3.5 mg/kg

Q: What about the Inhibition [4] of the same compound?
A: 0%

Q: And the Inhibition [5]?
A: 0%

Q: What about the inhibition in vivo at 5 mg/kg [6] of the same compound?
A: 80%

Q: And the inhibition in vivo at 5 mg/kg [7]?
A: 68%

Q: What about the inhibition in vivo at 2 mg/kg [8] of the same compound?
A: 84%

Q: And the inhibition in vivo at 2 mg/kg [9]?
A: 66%

Q: And the Positive [10]?
A: 60%

Q: What about the Positive [11] of the same compound?
A: 73.3%

Q: Which results are given for AURANOFIN?
A: Antibody titer [12]: 12.9 log-2; DTH [2]: 0.0445 mM; Positive [13]: 43.7% and 43.8%

Q: Which results are given for `COc1ccc2cc([C@H](C)C(=O)O)ccc2c1` [NAPROXEN]?
A: inhibition in vivo at 3 mg/kg [14]: 70%; inhibition in vivo at 5 mg/kg [6]: 44%; inhibition in vivo at 0.3 mg/kg [15]: 27%; inhibition in vivo at 1 mg/kg [16]: 50%; inhibition in vivo at 1 mg/kg [17]: 14%; ED50 [18]: 24.4 mg/kg; inhibition in vivo at 25 mg/kg [19]: 58%

Q: Which inhibition in vivo at 9 mg/kg [20] does the source give for `CCCCc1c(O)n(Cc2ccccc2)c2nc3c(c(=O)n(C)c(=O)n3C)n2c1=O` here?
A: 55%

Q: What about the inhibition in vivo at 9 mg/kg [21] of the same compound?
A: 17%

Q: And the Inhibition [22]?
A: 48%

Q: And the Relative potency [23]?
A: 2.1

Q: And the inhibition in vivo at 36 mg/kg [24]?
A: 52%

Q: What about the inhibition in vivo at 18 mg/kg [25] of the same compound?
A: 64%

Q: What about the inhibition in vivo at 36 mg/kg [26] of the same compound?
A: 79%

Q: Which inhibition in vivo at 50 mg/kg [27] does the source give for `CCCc1c(O)n(C(C)c2ccccc2)c2nc3c(c(=O)n(C)c(=O)n3C)n2c1=O` (stereo not given) here?
A: 0%

Q: Which inhibition in vivo at 9 mg/kg [20] does the source give for `CCCCc1c(O)n(Cc2ccc(F)cc2)c2nc3c(c(=O)n(C)c(=O)n3C)n2c1=O` here?
A: 59%

Q: And the inhibition in vivo at 9 mg/kg [21]?
A: 28%

Q: And the Inhibition [22]?
A: 27%

Q: What about the Relative potency [23] of the same compound?
A: 3.8

Q: What about the inhibition in vivo at 36 mg/kg [24] of the same compound?
A: 74%

Q: And the inhibition in vivo at 18 mg/kg [25]?
A: 70%

Q: What about the inhibition in vivo at 36 mg/kg [26] of the same compound?
A: 74%

Q: What does the source list for `COc1ccc2c(c1)c(CC(=O)O)c(C)n2C(=O)c1ccc(Cl)cc1` [INDOMETHACIN]?
A: Ulcer incidence [28]: 8 number/group; Lesion length [29]: 4.2 mm rat-1; Ulcer incidence [30]: 8 number/group; Length [31]: 5 mm rat-1
